Experimental data published in ChEMBL document CHEMBL3593159, “Identification of 5-nitrofuran-2-amide derivatives that induce apoptosis in triple negative breast cancer cells by activating C/EBP-homologous protein expression” (Bioorg Med Chem, 2015).
Calls of active or inactive are those of the source. The calls are words filed in the database; no cut-off is given here.

Experiments:
HCC1806 [1] = test: Cytotoxicity against human HCC1806 cells assessed as reduction in cell viability incubated for 3 days by cell-titer-Glo reagent based assay; type: functional; conditions: for IC50: HCC1806, 72 h
Method in brief: (§1)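 Viability by CellTiter-Glo (ATP read-out). Cells plated at 3 × 10³/well in 384-well format overnight, then exposed to compound over a range (0.125–20 µM for initial series) for 3 d in RPMI 1640 with 10% FBS at 37°C, 5% CO₂. IC₅₀ fitted from dose–response curve.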

HCC38 = test: Cytotoxicity against human HCC38 cells assessed as reduction in cell viability incubated for 3 days by cell-titer-Glo reagent based assay; type: functional; conditions: for IC50: HCC38, 72 h; method in brief: as §1
HCC1143 = test: Cytotoxicity against human HCC1143 cells assessed as reduction in cell viability incubated for 3 days by cell-titer-Glo reagent based assay; type: functional; conditions: for IC50: HCC1143, 72 h; method in brief: as §1
HEK293 = test: Increase in CHOP mRNA expression in HEK293 cells at 10 uM incubated for 24 hrs by qRT-PCR method; type: functional, Homo sapiens
Method in brief: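 HEK293 cells given 10 µM compound or DMSO for 24 h; CHOP mRNA by qRT-PCR. Means of 3 replicate wells, 3 independent experiments, Student's t-test vs control.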

HEK-293T [2] = test: Increase in CHOP expression in HEK293T cells stably transfected with luciferase gene at 10 uM incubated for 24 hrs by luciferase reporter gene assay; type: functional, Homo sapiens
Method in brief: (§2)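 HEK293T cells stably carrying CHOP-, ERSE- or UPRE-luciferase reporters plated 7 × 10³/well in 384-well plates, after 16 h given compound (10 µM), tunicamycin 1 µg/mL or DMSO for 24 h; luciferase by Bright-Glo. Means of 4 replicate wells, representative of 3 experiments.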

HCC1806 [3] = test: Induction of apoptosis in human HCC1806 cells assessed as increase in caspase-3 cleavage at 10 uM incubated for 8 and 24 hrs by Western blotting method; type: functional, cell-based
Method in brief: (§3)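 HCC-1806 cells (8 × 10⁵ per 60-mm dish) treated with 10 µM for the indicated times, lysed in buffer with EDTA and phosphatase inhibitors; 20 µg protein on 7% SDS-PAGE, PVDF transfer, primary then HRP secondary antibodies (1:3000). α-Tubulin loading control; representative of 3 experiments.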

HCC1806 [4] = test: Cytotoxicity against human HCC1806 cells assessed as reduction in cell viability at 5 uM incubated for 48 hrs in presence of CHOP siRNA by cell-titer-Glo reagent based assay; type: functional
Method in brief: (§4)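 HCC-1806 cells in serum-free RPMI transfected with 20 nM CHOP or scrambled siRNA by lipofection; after 6 h medium replaced with 10% FBS RPMI and compound (5 µM) or DMSO added for 48 h in 96-well format. Viability by CellTiter-Glo; 3 independent experiments, Student's t-test vs DMSO.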

HCC1806 [5] = test: Increase in XBP1 mRNA splicing in human HCC1806 cells at 10 uM incubated for 4 hrs by RT-PCR method (reference value: 11%); type: functional
Method in brief: (§5)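 HCC-1806 cells given 10 µM compound or tunicamycin 1 µg/mL over a time course; XBP1 RT-PCR products resolved on agarose gel, GAPDH internal control. Spliced fraction by densitometry as XBP1s/(XBP1s+XBP1u) × 100%; 3 experiments.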

HCC1806 [6] = test: Increase in XBP1 mRNA splicing in human HCC1806 cells at 10 uM incubated for 2 hrs by RT-PCR method (reference value: 11%); type: functional; method in brief: as §5
MCF7 = test: Cytotoxicity against human MCF7 cells assessed as reduction in cell viability incubated for 3 days by cell-titer-Glo reagent based assay; type: functional
Method in brief: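 HCC-1806 and MCF7 cells exposed to compound for 3 d, viability read by CellTiter-Glo kit; means of 4 replicate wells, representative of 3 independent experiments.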

HCC1806 [7] = test: Increase in XBP1 mRNA splicing in human HCC1806 cells at 10 uM incubated for 24 hrs by RT-PCR method (reference value: 11%); type: functional; method in brief: as §5
HCC1806 [8] = test: Increase in XBP1 mRNA splicing in human HCC1806 cells at 10 uM incubated for 8 hrs by RT-PCR method (reference value: 11%); type: functional; method in brief: as §5
HCC1806 [9] = test: Increase in CHOP mRNA expression in human HCC1806 cells at 10 uM by qRT-PCR method relative to control; type: functional
Method in brief: (§6)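 HCC-1806 cells (4 × 10⁵/well) exposed to 10 µM over a time course; CHOP mRNA by qRT-PCR after TRIzol extraction and reverse transcription of 2 µg RNA. Means of 4 replicate wells, 3 experiments, t-test vs 0 h.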

HCC1806 [10] = test: Increase in ATF4 protein in human HCC1806 cells at 10 uM incubated for 2 to 8 hrs by Western blotting method; type: functional, cell-based; method in brief: as §3
HCC1806 [11] = test: Increase in CHOP mRNA expression in human HCC1806 cells at 10 uM by qRT-PCR method; type: functional, cell-based; conditions: TDE = time-dependent effect; method in brief: as §6
HCC1806 [12] = test: Increase in cleaved caspase-4 protein expression in human HCC1806 cells at 10 uM incubated for 8 to 24 hrs by Western blotting method; type: functional, cell-based; method in brief: as §3
HCC1806 [13] = test: Increase in CHOP mRNA expression in human HCC1806 cells at 5 uM in presence of CHOP siRNA incubated for 48 hrs by qRT-PCR method; type: functional, cell-based
Method in brief: (§7)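 HCC-1806 cells transfected with CHOP or scrambled siRNA; 6 h later treated with 5 µM compound or DMSO for 48 h. CHOP mRNA by RT-PCR with GAPDH as internal control; 3 independent experiments.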

HCC1806 [14] = test: Increase in CHOP mRNA expression in human HCC1806 cells incubated for 8 hrs by qRT-PCR method relative to control; type: functional
Method in brief: (§8)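 HCC-1806 cells (4 × 10⁵/well, 6-well) treated at a series of concentrations for 8 h; total RNA by TRIzol, 2 µg reverse transcribed, CHOP mRNA by qRT-PCR. Means of 4 replicate wells, 3 experiments, t-test vs DMSO.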

HCC1806 [15] = test: Induction of apoptosis in human HCC1806 cells assessed as reduction in cell number at 10 uM incubated for 24 hrs by live-cell phase-contrast microscopy; type: functional, cell-based
Method in brief: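 Near-confluent HCC-1806 cultures treated with 10 µM compound or DMSO for 24 h, then imaged by live-cell phase-contrast microscopy at 10× magnification.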

HCC1806 [16] = test: Increase in CHOP mRNA expression in human HCC1806 cells at 5 uM in presence of control siRNA incubated for 48 hrs by qRT-PCR method; type: functional, cell-based; method in brief: as §7
HCC1806 [17] = test: Increase in eIF2alpha phosphorylation in human HCC1806 cells at 10 uM incubated for 1 to 24 hrs by Western blotting method; type: functional, cell-based; method in brief: as §3
HCC1806 [18] = test: Reduction in Bcl-2 protein expression in human HCC1806 cells at 10 uM incubated for 2 to 24 hrs by Western blotting method; type: functional, cell-based; method in brief: as §3
HCC1806 [19] = test: Increase in Bim mRNA expression in human HCC1806 cells at 10 uM by RT-PCR method; type: functional, cell-based; conditions: TDE = time-dependent effect
Method in brief: (§9)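 HCC-1806 cells treated with 10 µM over a time course; ATF4, GADD34 or Bim mRNA by qRT-PCR. Means of 4 replicate wells, representative of 3 experiments, Student's t-test vs DMSO-treated cells.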

HCC1806 [20] = test: Cytotoxicity against human HCC1806 cells assessed as reduction in cell viability at 5 uM incubated for 48 hrs in presence of control siRNA by cell-titer-Glo reagent based assay; type: functional; method in brief: as §4
HCC1806 [21] = test: Increase in ATF4 mRNA expression in human HCC1806 cells at 10 uM incubated for 2 to 8 hrs by qRT-PCR method; type: functional, cell-based; method in brief: as §9
HCC1806 [22] = test: Increase in CHOP protein expression in human HCC1806 cells at 10 uM incubated for 2 and 24 hrs by Western blotting method; type: functional, cell-based; conditions: in the assay text read “4 and 24 hrs” for “2 and 24 hrs”; method in brief: as §3
HCC1806 [23] = test: Reduction in eIF2alpha phosphorylation in human HCC1806 cells at 10 uM incubated for 1 to 24 hrs by Western blotting method; type: functional, cell-based; method in brief: as §3
HEK-293T [24] = test: Increase in UPRE-mediated luciferase expression in HEK293T cells stably transfected with UPRE-luciferase gene at 10 uM incubated for 24 hrs by luciferase reporter gene assay relative to control; type: functional, Homo sapiens; method in brief: as §2
HCC1806 [25] = test: Increase in CHOP mRNA expression in human HCC1806 cells incubated for 8 hrs by qRT-PCR method; type: functional, cell-based; method in brief: as §8
HEK-293T [26] = test: Increase in ERSE-mediated luciferase expression in HEK293T cells stably transfected with ERSE-luciferase gene at 10 uM incubated for 24 hrs by luciferase reporter gene assay; type: functional, cell-based; conditions: Homo sapiens; method in brief: as §2
HCC1806 [27] = test: Reduction in ATF4 protein in human HCC1806 cells at 10 uM incubated for 2 to 8 hrs by Western blotting method; type: functional, cell-based; method in brief: as §3
HCC1806 [28] = test: Increase in GADD34 mRNA expression in human HCC1806 cells at 10 uM incubated for 2 to 24 hrs by qRT-PCR method; type: functional, cell-based; conditions: TDE = time-dependent effect; method in brief: as §9

O=C(Nc1cccc(OC(F)(F)F)c1)c1ccc([N+](=O)[O-])o1
IC50 (HCC1806 [1]): 19.6 µM

O=C(Nc1ccc(N2CCCCC2)c(F)c1)c1ccco1
IC50 (HCC1806 [1]): > 40 µM

CCc1ccc(NC(=O)c2ccc([N+](=O)[O-])o2)cc1
IC50 (HCC1806 [1]): 5 µM

O=C(Nc1ccc(N2CCN(Cc3ccccc3F)CC2)cc1)c1ccc([N+](=O)[O-])o1
IC50 (HCC1806 [1]): 3 µM
IC50 (HCC38): 1.9 µM
IC50 (HCC1143): 3.8 µM

O=C(Nc1ccc(N2CCCCC2)c(Cl)c1)c1ccc([N+](=O)[O-])o1
IC50 (HCC1806 [1]): 3.5 µM
IC50 (HCC38): 3.8 µM
IC50 (HCC1143): 4.5 µM

O=C(Nc1ccc(N2CCOCC2)c(Br)c1)c1ccco1
IC50 (HCC1806 [1]): > 40 µM

O=C(Nc1cc(Cl)ccc1Cl)c1ccc([N+](=O)[O-])o1
IC50 (HCC1806 [1]): 8.6 µM

O=C(Nc1ccc(N2CCOCC2)cc1)c1ccc([N+](=O)[O-])o1
IC50 (HCC1806 [1]): 1.5 µM
IC50 (HCC38): 3.1 µM
IC50 (HCC1143): 2.3 µM

O=C(Nc1ccc(I)cc1)c1ccc([N+](=O)[O-])o1
fold change (FC) (HEK293): 30
fold change (FC) (HEK-293T [2]): 24
Activity (HCC1806 [1]): Dose-dependent effect
IC50 (HCC1806 [1]): 6.2 µM
Activity (HCC38): Dose-dependent effect
IC50 (HCC38): 8.7 µM
Activity (HCC1143): Dose-dependent effect
IC50 (HCC1143): 9.5 µM

CC1CCN(c2ccc(NC(=O)c3ccc([N+](=O)[O-])o3)cc2)CC1
Activity (HCC1806 [3]): Active
Activity (HCC1806 [4]): inactive
Activity (HCC1806 [5]): 16.4%
Activity (HCC1806 [6]): 19.6%
Activity (MCF7): Dose-dependent effect
Activity (HCC1806 [7]): 15.3%
Activity (HCC1806 [8]): 14.2%
fold change (FC) (HCC1806 [9]): 9
Activity (HCC1806 [1]): Dose-dependent effect
IC50 (HCC1806 [1]): 2.8 µM
IC50 (HCC38): 2.5 µM
Activity (HCC1806 [10]): Active
Activity (HCC1806 [11]): tde
Activity (HCC1806 [12]): Active
Activity (HCC1806 [13]): Active
fold change (FC) (HCC1806 [14]): 9
Activity (HCC1806 [15]): Active
Activity (HCC1806 [16]): Active
Activity (HCC1806 [17]): Active
Activity (HCC1806 [18]): Active
Activity (HCC1806 [19]): tde
Activity (HCC1806 [20]): Active
Activity (HCC1806 [21]): Active
Activity (HCC1806 [22]): Active
Activity (HCC1806 [23]): Active
fold change (FC) (HEK-293T [24]): < 2
Activity (HCC1806 [25]): Dose-dependent effect
IC50 (HCC1143): 2.1 µM
Activity (HEK-293T [26]): inactive
Activity (HCC1806 [27]): Active
Activity (HCC1806 [28]): tde
